Assays:
Assay type in all cases: functional
Mus musculus [1] = test: Trypanocidal Activity at I.C.E. value 0.59 when administered subcutaneously.
Summary of the method: (§1)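 Mice, in groups of five per dose, were given a standard inoculum of blood-stage T. rhodesiense that is lethal to all untreated controls, then dosed subcutaneously. Usually 11 dose levels were used (2^n × 0.42 mg/kg).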

[2] = system: Trypanosoma brucei rhodesiense; test: In Vitro measurement of inhibition of leucine uptake in cell culture of Trypanosoma rhodesiense.; settings: read-out: ID50 (the source's name)
Summary of the method: (§2)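 Trypanosomes harvested from infected rats, cultured 3 h with several concentrations of drug, usually 0.1–100 µg/mL. Radiolabeled L-leucine uptake measured. ID50 is the concentration in µg/mL giving 50% inhibition of incorporation.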

[3] = system: Trypanosoma brucei rhodesiense; test: In Vitro measurement of inhibition of thymidine uptake in cell culture of Trypanosoma rhodesiense.; settings: read-out: ID50 (the source's name)
Summary of the method: (§3)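 Parasites harvested from infected rats and incubated 3 h across a drug concentration series, usually 0.1–100 µg/mL. Incorporation of radiolabeled thymidine measured. ID50 is the concentration (µg/mL) producing 50% inhibition.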

Mus musculus [4] = test: Trypanocidal Activity at I.C.E. value 0.85 when administered subcutaneously.; summary of the method: as §1
Mus musculus [5] = test: Trypanocidal Activity at I.C.E. value 0.10 when administered perorally.
Mus musculus [6] = test: Trypanocidal Activity at I.C.E. value 0.29 when administered subcutaneously.
Summary of the method: (§4)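 Blood-stage T. rhodesiense infection came from a standard inoculum lethal to all untreated mice. Drug was given by subcutaneous injection to groups of five mice. Survival beyond 30 days counted as cure. […] Sub-curative doses scored 0, and data were normalized at each dose.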

Mus musculus [7] = test: Trypanocidal Activity at I.C.E. value 0.31 when administered subcutaneously.; summary of the method: as §4
Mus musculus [8] = test: Trypanocidal Activity at I.C.E. value 0.33 when administered subcutaneously.; summary of the method: as §4
Mus musculus [9] = test: Trypanocidal Activity at I.C.E. value 0.43 when administered subcutaneously.; summary of the method: as §4
Mus musculus [10] = test: Trypanocidal Activity at I.C.E. value 0.86 when administered subcutaneously.; summary of the method: as §1
Mus musculus [11] = test: Trypanocidal Activity at I.C.E. value 0.63 when administered subcutaneously.; summary of the method: as §1
Mus musculus [12] = test: Trypanocidal Activity was determined after subcutaneous administration; summary of the method: as §1
[13] = system: Trypanosoma brucei rhodesiense; test: In Vitro measurement of inhibition of leucine uptake in cell culture of Trypanosoma rhodesiense; settings: read-out: ID50 (the source's name); summary of the method: as §2
[14] = system: Trypanosoma brucei rhodesiense; test: In Vitro measurement of inhibition of thymidine uptake in cell culture of Trypanosoma rhodesiense; settings: read-out: ID50 (the source's name); summary of the method: as §3
Mus musculus [15] = test: Trypanocidal Activity at I.C.E. value 0.19 when administered subcutaneously.
Mus musculus [16] = test: Trypanocidal Activity at I.C.E. value 0.36 when administered subcutaneously.
Mus musculus [17] = test: Trypanocidal Activity at I.C.E. value 0.45 when administered perorally.
Mus musculus [18] = test: Trypanocidal Activity at I.C.E. value 0.27 when administered subcutaneously.; summary of the method: as §4
Mus musculus [19] = test: Trypanocidal Activity at I.C.E. value 0.37 when administered subcutaneously.; summary of the method: as §4
Mus musculus [20] = test: Trypanocidal Activity at I.C.E. value 0.57 when administered perorally.
Mus musculus [21] = test: Trypanocidal Activity at I.C.E. value 0.35 when administered perorally.
Mus musculus [22] = test: Trypanocidal Activity at I.C.E. value 0.45 when administered subcutaneously.; summary of the method: as §4
Mus musculus [23] = test: Trypanocidal Activity at I.C.E. value 0.58 when administered subcutaneously.; summary of the method: as §1
Mus musculus [24] = test: Trypanocidal Activity at I.C.E. value 0.69 when administered subcutaneously.; summary of the method: as §1
Mus musculus [25] = test: Trypanocidal Activity at I.C.E. value 0.21 when administered subcutaneously.
Mus musculus [26] = test: Trypanocidal Activity at I.C.E. value 0.18 when administered subcutaneously.
Mus musculus [27] = test: Trypanocidal Activity at I.C.E. value 0.71 when administered subcutaneously.; summary of the method: as §1
Mus musculus [28] = test: Trypanocidal Activity at I.C.E. value 0.53 when administered perorally.
Mus musculus [29] = test: Trypanocidal Activity at I.C.E. value 0.48 when administered subcutaneously.; summary of the method: as §4
Mus musculus [30] = test: Trypanocidal Activity at I.C.E. value 0.26 when administered subcutaneously.; summary of the method: as §4

Br.CCNC(=N)N/N=C/c1ccc(-c2cn3ccccc3[n+]2C)cc1.[Br-]
CD50 (Mus musculus [1]): 0.1 mg/kg
IC50 [2]: 0.5 µg/mL
IC50 [3]: 0.4 µg/mL

Br.Cc1ccc2n(c1)cc(COc1ccc(/C=N/NC(=N)NO)cc1)[n+]2C.[Br-]
CD50 (Mus musculus [4]): 0.2 mg/kg

Br.CC/N=C(\NCC)N/N=C/c1ccc(OCc2n(C)c3ccccc3[n+]2C)cc1.[Br-]
CD50 (Mus musculus [5]): 212 mg/kg
CD50 (Mus musculus [6]): 6.6 mg/kg

Br.Cc1ccn2cc(-c3ccc(/C=N/NC(=N)NN4CCOCC4)cc3)[n+](C)c2c1.[Br-]
CD50 (Mus musculus [7]): 0.8 mg/kg

Br.C[n+]1c(-c2ccc(/C=N/NC(=N)N3CCOCC3)cc2)cn2ccccc21.[Br-]
CD50 (Mus musculus [8]): 0.4 mg/kg

C[n+]1c(-c2ccc(/C=N/Nc3nc(N)nc(N)n3)cc2)cn2ccccc21.Cc1ccc(S(=O)(=O)[O-])cc1
CD50 (Mus musculus [9]): 6.6 mg/kg

Br.Cc1ccc2n(c1)cc(COc1ccc(/C=N/NC3=NCCN3)cc1)[n+]2C.[Br-]
CD50 (Mus musculus [10]): 0.8 mg/kg

Cc1ccc(S(=O)(=O)O)cc1.Cc1ccc(S(=O)(=O)[O-])cc1.Cn1cc[n+](C)c1/C=C/c1ccc(/C=N/NC(=N)N2CCCC2)cc1
CD50 (Mus musculus [11]): 0.03 mg/kg

CCNC(=N)N/N=C/c1ccc(OCc2n(C)cc[n+]2C)cc1.Cc1ccc(S(=O)(=O)O)cc1.Cc1ccc(S(=O)(=O)[O-])cc1
CD50 (Mus musculus [12]): 6.6 mg/kg

Br.Cc1ccc2n(c1)cc(-c1ccc(/C=N/NC(=N)N(C)C)cc1)[n+]2C.[Br-]
CD50 (Mus musculus [9]): 0.8 mg/kg

Br.Cn1c[n+](Cc2ccc(/C=N/NC3=NCCN3)cc2)c2ccccc21.[Br-]
IC50 [13]: > 10 µg/mL
IC50 [14]: 11.1 µg/mL
CD50 (Mus musculus [5]): 424 mg/kg
CD50 (Mus musculus [15]): 3.3 mg/kg

Br.C[n+]1cccc(COc2ccc(/C=N/NC3=NCCN3)cc2)c1.[Br-]
CD50 (Mus musculus [16]): 3.3 mg/kg
CD50 (Mus musculus [17]): 13 mg/kg

Br.C[n+]1c(COc2ccc(/C=N/NC(=N)N3CCCC3)cc2)cn2cc(C(F)(F)F)ccc21.[Br-]
CD50 (Mus musculus [18]): 26 mg/kg

Br.CCCNC(=N)N/N=C/c1ccc(-c2cn3ccc(C)cc3[n+]2C)cc1.[Br-]
CD50 (Mus musculus [11]): 0.2 mg/kg
IC50 [2]: 4.6 µg/mL
CD50 (Mus musculus [17]): 26 mg/kg
IC50 [3]: 1.9 µg/mL

Cc1ccc(S(=O)(=O)[O-])cc1.Cn1c(COc2ccc(/C=N/NC(=O)c3ccc(N)cc3)cc2)[n+](C)c2ccccc21
CD50 (Mus musculus [19]): 6.6 mg/kg

Cc1ccc(S(=O)(=O)O)cc1.Cc1ccc(S(=O)(=O)[O-])cc1.Cn1c(COc2ccc(/C=N/NC(=N)N3CCCC3)cc2)[n+](C)c2ccccc21
CD50 (Mus musculus [20]): 6.6 mg/kg
CD50 (Mus musculus [8]): 0.8 mg/kg

Br.C[n+]1cccc(COc2ccc(/C=N/NC3=NCCCN3)cc2)c1.[Br-]
IC50 [13]: > 10 µg/mL
IC50 [14]: 3.7 µg/mL
CD50 (Mus musculus [21]): 53 mg/kg
CD50 (Mus musculus [22]): 0.8 mg/kg

C[n+]1c(/C=C/c2ccc(/C=N/NC(=O)c3ccc(N)cc3)cc2)cn2ccccc21.Cc1ccc(S(=O)(=O)[O-])cc1
CD50 (Mus musculus [23]): 6.6 mg/kg

Br.Cc1ccc2n(c1)cc(COc1ccc(/C=N/NC3=NCCCN3)cc1)[n+]2C.[Br-]
CD50 (Mus musculus [24]): 0.8 mg/kg

Br.C[n+]1c(-c2ccc(/C=N/NC(=N)N)cc2)cn2c1CCCC2.[Br-]
CD50 (Mus musculus [9]): 0.4 mg/kg

C[n+]1c(-c2ccc(/C=N/NC3N=NC(=S)N3N)cc2)cn2ccsc21.[Br-] (stereo unspecified)
IC50 [13]: 4.6 µg/mL
IC50 [14]: 2.4 µg/mL
CD50 (Mus musculus [25]): 212 mg/kg

C[n+]1c(-c2ccc(/C=N/NC3N=NC(=S)N3N)cc2)cn2ccccc21.[Br-] (stereo unspecified)
CD50 (Mus musculus [26]): 53 mg/kg

Br.C/N=C(\NC)N/N=C/c1ccc(OCc2cn3ccccc3[n+]2C)cc1.[Br-]
CD50 (Mus musculus [21]): 53 mg/kg
CD50 (Mus musculus [22]): 0.8 mg/kg

C[n+]1c(-c2ccc(/C=N/Nc3nccs3)cc2)cn2ccsc21.[Br-]
CD50 (Mus musculus [7]): 26 mg/kg

C[n+]1c(/C=C/c2ccc(/C=N/NC3=NCCCN3)cc2)cn2ccccc21.[Br-]
CD50 (Mus musculus [27]): 0.4 mg/kg
CD50 (Mus musculus [28]): 13 mg/kg

Cc1ccc2n(c1)cc(-c1ccc(/C=N/Nc3ccccn3)cc1)[n+]2C.[Br-]
CD50 (Mus musculus [29]): 0.8 mg/kg

C[n+]1c(COc2ccc(/C=N/Nc3nccs3)cc2)cn2ccccc21.[Br-]
CD50 (Mus musculus [18]): 53 mg/kg

C[n+]1c(-c2ccc(/C=N/Nc3ncccn3)cc2)cn2ccccc21.[Br-]
CD50 (Mus musculus [30]): 6.6 mg/kg

From ChEMBL document CHEMBL1124947, “Cationic antiprotozoal drugs. Trypanocidal activity of 2-(4'-formylphenyl)imidazo[1,2-a]pyridinium guanylhydrazones and related derivatives of quaternary heteroaromatic compounds” (J Med Chem, 1990)
